Assay results from ChEMBL document CHEMBL3868583, “6-Aryl substituted 4-(4-cyanomethyl) phenylamino quinazolines as a new class of isoform-selective PI3K-alpha inhibitors” (Eur J Med Chem, 2016).

What was measured:
[1] = target: T1, Phosphatidylinositol 4,5-bisphosphate 3-kinase catalytic subunit alpha isoform (Homo sapiens, UniProt P42336); assay: Inhibition of PI3Kalpha (unknown origin) using diC8 PIP2 as substrate after 80 mins by ADP-glo assay
[2] = Cytotoxicity against human PC3 cells assessed as cell growth inhibition after 48 hrs by MTT assay; assay type: functional; details: PC-3, 48 h
In short: (§1)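 MTT assay: 3 × 10^3 cells/well seeded, compounds added after 24 h at final […], 48 h exposure. MTT (2.5 mg/mL in PBS) added, formazan dissolved in DMSO, absorbance 570 nm. Viability as % of untreated; three independent experiments, mean ± SD.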

[3] = target: T2, Phosphatidylinositol 4,5-bisphosphate 3-kinase catalytic subunit gamma isoform (Homo sapiens, UniProt P48736); assay: Inhibition of PI3Kgamma (unknown origin) using diC8 PIP2 as substrate after 75 mins by ADP-glo assay
Homo sapiens [4] = species: Homo sapiens; assay: Selectivity ratio of IC50 for PI3Kdelta (unknown origin) to IC50 for PI3Kalpha (unknown origin)
[5] = Cytotoxicity against human HL60 cells assessed as cell growth inhibition after 48 hrs by MTT assay; assay type: functional; details: HL-60, 48 h; in short: as §1
[6] = target: T3, Phosphatidylinositol 4,5-bisphosphate 3-kinase catalytic subunit delta isoform (Homo sapiens, UniProt O00329); assay: Inhibition of PI3Kdelta (unknown origin) using diC8 PIP2 as substrate after 120 mins by ADP-glo assay
T3 sequence (O00329 whole entry): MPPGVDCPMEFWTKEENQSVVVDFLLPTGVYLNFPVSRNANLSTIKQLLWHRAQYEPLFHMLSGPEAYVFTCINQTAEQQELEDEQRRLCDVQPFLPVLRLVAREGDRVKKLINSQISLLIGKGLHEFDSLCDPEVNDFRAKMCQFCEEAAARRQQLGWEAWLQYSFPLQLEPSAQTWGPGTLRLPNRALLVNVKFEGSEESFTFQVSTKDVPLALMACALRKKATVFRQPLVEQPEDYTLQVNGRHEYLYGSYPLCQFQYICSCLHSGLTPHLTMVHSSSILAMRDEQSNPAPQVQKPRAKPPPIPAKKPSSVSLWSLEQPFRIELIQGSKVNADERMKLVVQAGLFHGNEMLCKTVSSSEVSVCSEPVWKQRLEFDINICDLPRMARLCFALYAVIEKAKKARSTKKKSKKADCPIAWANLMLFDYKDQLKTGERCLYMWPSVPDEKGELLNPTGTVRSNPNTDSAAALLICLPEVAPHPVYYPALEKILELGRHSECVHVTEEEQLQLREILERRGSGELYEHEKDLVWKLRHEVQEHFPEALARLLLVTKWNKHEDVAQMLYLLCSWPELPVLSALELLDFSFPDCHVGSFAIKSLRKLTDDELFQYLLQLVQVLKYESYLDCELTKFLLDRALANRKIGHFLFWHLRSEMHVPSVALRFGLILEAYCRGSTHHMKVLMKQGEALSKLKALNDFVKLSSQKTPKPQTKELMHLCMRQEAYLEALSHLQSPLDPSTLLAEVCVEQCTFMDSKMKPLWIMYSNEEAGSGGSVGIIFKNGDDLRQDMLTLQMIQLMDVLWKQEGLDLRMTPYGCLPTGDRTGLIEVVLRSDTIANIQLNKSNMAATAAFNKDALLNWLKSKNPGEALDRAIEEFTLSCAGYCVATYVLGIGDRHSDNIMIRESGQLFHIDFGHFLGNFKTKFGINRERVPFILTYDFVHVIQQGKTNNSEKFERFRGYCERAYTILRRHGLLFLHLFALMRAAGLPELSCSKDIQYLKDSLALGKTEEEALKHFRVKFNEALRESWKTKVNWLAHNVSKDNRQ
In short: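 Delta isoform reacted 120 min in glycine-NaOH pH 8.5 buffer (50 mM KCl, 2.5 mM MgCl2, 1 mM DTT, 0.05% CHAPS) with 0.01 mM ATP and 0.05 mM diC8 PIP2; ADP formed detected by ADP-Glo (40 min) plus detection buffer (40 min) luminescence. Dundee profiling centre.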

[7] = target: T1, Phosphatidylinositol 4,5-bisphosphate 3-kinase catalytic subunit alpha isoform; assay: Inhibition of PI3Kalpha (unknown origin) using diC8 PIP2 as substrate at 0.5 uM after 80 mins by ADP-glo assay
[8] = Cytotoxicity against human MCF7 cells assessed as cell growth inhibition after 48 hrs by MTT assay; assay type: functional; details: MCF7, 48 h; in short: as §1
[9] = Cytotoxicity against human PANC1 cells assessed as cell growth inhibition after 48 hrs by MTT assay; assay type: functional; details: PANC-1, 48 h; in short: as §1
[10] = Cytotoxicity against human A375 cells assessed as cell growth inhibition after 48 hrs by MTT assay; assay type: functional; details: A-375, 48 h; in short: as §1
Homo sapiens [11] = species: Homo sapiens; assay: Selectivity ratio of IC50 for PI3Kbeta (unknown origin) to IC50 for PI3Kalpha (unknown origin)
Homo sapiens [12] = species: Homo sapiens; assay: Selectivity ratio of IC50 for PI3Kgamma (unknown origin) to IC50 for PI3Kalpha (unknown origin)
[13] = target: T4, Phosphatidylinositol 4,5-bisphosphate 3-kinase catalytic subunit beta isoform (Homo sapiens, UniProt P42338); assay: Inhibition of PI3Kbeta (unknown origin) using diC8 PIP2 as substrate after 60 mins by ADP-glo assay
[14] = target: T3, Phosphatidylinositol 4,5-bisphosphate 3-kinase catalytic subunit delta isoform; assay: Inhibition of PI3Kdelta (unknown origin)
In short: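 Substrate was 0.05 mM diC8 PIP2 with 0.01 mM ATP, and the kinase reaction ran 120 min. ADP produced was read by ADP-Glo luminescence: 40 min with ADP-Glo reagent, then 40 min with detection buffer.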

[15] = target: T1, Phosphatidylinositol 4,5-bisphosphate 3-kinase catalytic subunit alpha isoform; assay: Inhibition of PI3Kalpha (unknown origin)
In short: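 Run by a kinase profiling service. Reaction 80 min. ADP-Glo reagent added for 40 min, then kinase detection buffer for 40 min. Luminescence read.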

[16] = target: T2, Phosphatidylinositol 4,5-bisphosphate 3-kinase catalytic subunit gamma isoform
[17] = target: T4, Phosphatidylinositol 4,5-bisphosphate 3-kinase catalytic subunit beta isoform; assay: Inhibition of PI3Kbeta (unknown origin)
[18] = Anticancer activity against Swiss mouse EAC cells implanted in Swiss mouse assessed as tumor growth inhibition at 20 mg/kg, ip administered for 1 to 9 days measured on day 12 relative to control; assay type: functional; details: Ehrlich, read-out: TGI
In short: (§2)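 1×10^7 EAC cells injected intraperitoneally into Swiss mice on day 0. Mice randomized next day: treated groups n=7, saline control n=10 (0.2 ml i.p.). Dosing i.p. days 1–9. Sacrifice on day 12; ascitic fluid collected from the peritoneal cavity. % tumor growth inhibition from total tumor cell count versus control. Body weight and mortality tracked.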

Mus musculus [19] = assay: Toxicity in Swiss mouse implanted with Swiss mouse EAT cells assessed as body weight at 22 mg/kg, ip administered for 1 to 9 days measured on day 1 (reference value: 21.6 g); assay type: organism-based; details: in vivo
In short: (§3)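 EAC cells harvested from 8–10-day ascitic Swiss mice; 1×10^7 cells injected intramuscularly into right thigh of Swiss male mice on day 0. Randomized next day: treated n=7, saline control n=10 (0.2 ml i.p.). Dosing i.p. days 1–9. […] Body weight and mortality tracked.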

Mus musculus [20] = assay: Toxicity in Swiss mouse implanted with Swiss mouse EAT cells assessed as body weight at 22 mg/kg, ip administered for 1 to 9 days measured on day 9 (reference value: 22.8 g); assay type: organism-based; details: in vivo; in short: as §3
[21] = Anticancer activity against Swiss mouse EAT cells implanted in Swiss mouse assessed as tumor growth inhibition at 22 mg/kg, ip administered for 1 to 9 days measured on day 13 relative to control; assay type: functional; details: read-out: TGI
Mus musculus [22] = assay: Toxicity in Swiss mouse implanted with Swiss mouse EAC cells assessed as body weight at 20 mg/kg, ip administered for 1 to 9 days measured on day 12 (reference value: 28.4 g); assay type: organism-based, Ehrlich; details: in vivo; in short: as §2
Mus musculus [23] = assay: Toxicity in Swiss mouse implanted with Swiss mouse EAT cells assessed as body weight at 22 mg/kg, ip administered for 1 to 9 days measured on day 5 (reference value: 22.6 g); assay type: organism-based; details: in vivo; in short: as §3
Mus musculus [24] = assay: Toxicity in Swiss mouse implanted with Swiss mouse EAC cells assessed as mortality at 20 mg/kg, ip administered for 1 to 9 days measured on day 12; assay type: organism-based, Ehrlich; details: in vivo; in short: as §2
Mus musculus [25] = assay: Toxicity in Swiss mouse implanted with Swiss mouse EAC cells assessed as body weight at 20 mg/kg, ip administered for 1 to 9 days measured on day 1 (reference value: 22.8 g); assay type: organism-based, Ehrlich; details: in vivo; in short: as §2
Mus musculus [26] = assay: Toxicity in Swiss mouse implanted with Swiss mouse EAT cells assessed as body weight at 22 mg/kg, ip administered for 1 to 9 days measured on day 13 (reference value: 24.1 g); assay type: organism-based; details: in vivo; in short: as §3
Mus musculus [27] = assay: Toxicity in Swiss mouse implanted with Swiss mouse EAC cells assessed as body weight at 20 mg/kg, ip administered for 1 to 9 days measured on day 5 (reference value: 26.2 g); assay type: organism-based, Ehrlich; details: in vivo; in short: as §2
Mus musculus [28] = assay: Toxicity in Swiss mouse implanted with Swiss mouse EAC cells assessed as body weight at 20 mg/kg, ip administered for 1 to 9 days measured on day 9 (reference value: 27.7 g); assay type: organism-based, Ehrlich; details: in vivo; in short: as §2
Mus musculus [29] = assay: Toxicity in Swiss mouse implanted with Swiss mouse EAT cells assessed as mortality at 22 mg/kg, ip administered for 1 to 9 days measured on day 9 and 13; assay type: organism-based; details: in vivo; in short: as §3

T1 sequence (P42336 whole entry, canonical isoform): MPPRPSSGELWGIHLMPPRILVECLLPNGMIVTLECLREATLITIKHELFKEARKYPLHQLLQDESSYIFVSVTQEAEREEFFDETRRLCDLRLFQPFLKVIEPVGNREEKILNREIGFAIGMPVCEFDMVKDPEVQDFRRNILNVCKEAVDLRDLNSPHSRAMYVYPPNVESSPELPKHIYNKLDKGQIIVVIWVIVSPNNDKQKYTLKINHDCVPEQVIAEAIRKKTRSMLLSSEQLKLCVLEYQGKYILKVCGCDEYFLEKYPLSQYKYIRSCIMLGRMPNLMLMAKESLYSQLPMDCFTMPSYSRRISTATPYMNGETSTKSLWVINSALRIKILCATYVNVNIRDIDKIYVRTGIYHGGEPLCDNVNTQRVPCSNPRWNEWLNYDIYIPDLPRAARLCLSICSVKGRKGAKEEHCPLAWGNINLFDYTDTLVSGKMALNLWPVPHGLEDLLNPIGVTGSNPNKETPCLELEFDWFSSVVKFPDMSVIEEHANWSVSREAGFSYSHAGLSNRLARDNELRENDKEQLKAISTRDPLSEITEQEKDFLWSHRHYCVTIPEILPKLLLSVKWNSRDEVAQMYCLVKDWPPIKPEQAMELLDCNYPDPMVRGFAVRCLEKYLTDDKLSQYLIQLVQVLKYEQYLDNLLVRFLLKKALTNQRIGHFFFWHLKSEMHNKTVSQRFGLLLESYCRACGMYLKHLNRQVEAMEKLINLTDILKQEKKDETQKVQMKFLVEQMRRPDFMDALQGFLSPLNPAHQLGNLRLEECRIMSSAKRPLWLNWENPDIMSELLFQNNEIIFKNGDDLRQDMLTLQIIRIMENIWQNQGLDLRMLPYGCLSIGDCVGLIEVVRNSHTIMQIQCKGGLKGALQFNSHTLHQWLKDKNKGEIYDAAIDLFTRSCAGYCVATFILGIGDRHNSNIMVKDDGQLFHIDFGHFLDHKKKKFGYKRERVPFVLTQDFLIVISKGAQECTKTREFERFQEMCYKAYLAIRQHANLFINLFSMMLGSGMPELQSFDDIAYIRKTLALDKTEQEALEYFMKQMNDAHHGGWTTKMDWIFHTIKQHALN
T2 sequence (P48736 whole entry, canonical isoform): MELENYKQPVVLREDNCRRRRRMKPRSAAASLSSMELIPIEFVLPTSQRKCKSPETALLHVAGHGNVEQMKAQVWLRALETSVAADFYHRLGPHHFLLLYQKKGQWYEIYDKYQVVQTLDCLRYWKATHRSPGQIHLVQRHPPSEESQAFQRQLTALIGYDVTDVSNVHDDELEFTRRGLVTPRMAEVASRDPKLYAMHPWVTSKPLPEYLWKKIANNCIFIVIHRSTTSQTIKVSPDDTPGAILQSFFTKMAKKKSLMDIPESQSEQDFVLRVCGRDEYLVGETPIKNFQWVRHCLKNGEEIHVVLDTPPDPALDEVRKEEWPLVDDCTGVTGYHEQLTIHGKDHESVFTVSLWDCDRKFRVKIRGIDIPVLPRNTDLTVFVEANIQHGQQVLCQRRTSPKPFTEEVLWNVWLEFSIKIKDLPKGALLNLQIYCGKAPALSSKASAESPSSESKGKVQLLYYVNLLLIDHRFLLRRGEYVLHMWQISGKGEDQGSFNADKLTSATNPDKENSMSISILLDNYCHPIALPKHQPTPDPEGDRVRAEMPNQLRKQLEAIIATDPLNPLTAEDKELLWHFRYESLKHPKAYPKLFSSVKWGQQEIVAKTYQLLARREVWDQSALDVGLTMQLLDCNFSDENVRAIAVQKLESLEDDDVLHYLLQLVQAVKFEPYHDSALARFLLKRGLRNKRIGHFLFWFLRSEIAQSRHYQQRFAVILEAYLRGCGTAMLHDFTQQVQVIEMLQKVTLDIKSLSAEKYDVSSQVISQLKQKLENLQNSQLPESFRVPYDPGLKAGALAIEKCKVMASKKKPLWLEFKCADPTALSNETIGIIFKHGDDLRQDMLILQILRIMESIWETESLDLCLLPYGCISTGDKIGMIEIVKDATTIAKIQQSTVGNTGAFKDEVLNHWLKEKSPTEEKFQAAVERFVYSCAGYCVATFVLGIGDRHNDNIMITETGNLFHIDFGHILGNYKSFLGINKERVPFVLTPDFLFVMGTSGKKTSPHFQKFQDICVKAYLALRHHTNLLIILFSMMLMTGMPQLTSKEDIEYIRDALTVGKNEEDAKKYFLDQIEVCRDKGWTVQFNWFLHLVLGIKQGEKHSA
T4 sequence (P42338 whole entry, canonical isoform): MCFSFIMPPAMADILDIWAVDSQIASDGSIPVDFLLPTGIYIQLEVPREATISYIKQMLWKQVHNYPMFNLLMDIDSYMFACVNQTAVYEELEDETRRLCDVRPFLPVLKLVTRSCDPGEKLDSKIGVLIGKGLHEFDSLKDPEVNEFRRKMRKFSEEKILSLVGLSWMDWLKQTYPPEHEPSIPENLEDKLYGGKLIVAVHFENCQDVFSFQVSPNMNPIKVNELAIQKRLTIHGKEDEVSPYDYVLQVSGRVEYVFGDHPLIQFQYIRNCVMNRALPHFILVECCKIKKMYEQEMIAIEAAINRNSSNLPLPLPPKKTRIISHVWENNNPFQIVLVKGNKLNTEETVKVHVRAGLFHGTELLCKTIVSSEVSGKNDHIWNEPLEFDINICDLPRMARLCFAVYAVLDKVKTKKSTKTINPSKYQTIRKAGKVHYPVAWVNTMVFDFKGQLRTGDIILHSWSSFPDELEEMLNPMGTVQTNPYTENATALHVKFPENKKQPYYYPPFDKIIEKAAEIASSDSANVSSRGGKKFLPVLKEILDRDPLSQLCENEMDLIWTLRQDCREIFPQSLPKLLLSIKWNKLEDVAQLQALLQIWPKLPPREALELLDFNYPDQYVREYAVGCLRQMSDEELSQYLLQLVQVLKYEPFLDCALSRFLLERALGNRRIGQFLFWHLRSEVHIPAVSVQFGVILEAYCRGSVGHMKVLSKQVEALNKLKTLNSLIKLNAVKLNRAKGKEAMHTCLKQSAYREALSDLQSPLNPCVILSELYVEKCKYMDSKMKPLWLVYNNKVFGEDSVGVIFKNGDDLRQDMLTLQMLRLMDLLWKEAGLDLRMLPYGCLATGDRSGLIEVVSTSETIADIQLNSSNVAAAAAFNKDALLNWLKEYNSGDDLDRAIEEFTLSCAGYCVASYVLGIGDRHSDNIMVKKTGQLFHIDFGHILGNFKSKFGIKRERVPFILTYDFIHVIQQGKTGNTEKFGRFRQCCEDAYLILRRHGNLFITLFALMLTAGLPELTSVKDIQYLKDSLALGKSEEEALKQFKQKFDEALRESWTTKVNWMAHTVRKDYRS

SMILES: N#CCc1ccc(Nc2ncnc3ccc(-c4ccccc4)cc23)cc1
- IC50 [1]: 0.475 µM
- GI50 [2]: 26 µM
- IC50 [3]: 6.95 µM
- Ratio IC50 (Homo sapiens [4]): > 21
- GI50 [5]: 23 µM
- IC50 [6]: > 10 µM
- inhibition [7]: 36.8%
- GI50 [8]: 14 µM
- GI50 [9]: 38 µM
- GI50 [10]: 38 µM
- Ratio IC50 (Homo sapiens [11]): > 21
- Ratio IC50 (Homo sapiens [12]): 14.6
- IC50 [13]: > 10 µM

SMILES: Nc1nc2cc(-c3ccc4ncc(C(=O)N5CCOCC5)n4c3)ccc2o1 [SERABELISIB]
- IC50 [14]: 13.9 µM
- IC50 [15]: 0.015 µM
- IC50 [16]: 1.9 µM
- IC50 [17]: 4.5 µM

SMILES: COc1cc2ncnc(Nc3ccc(CC#N)cc3)c2cc1OC
- IC50 [1]: 47 µM
- GI50 [2]: 34 µM
- IC50 [3]: 40 µM
- GI50 [5]: 47 µM
- IC50 [6]: 55 µM
- GI50 [8]: 40 µM
- GI50 [9]: 55 µM
- GI50 [10]: 19 µM
- IC50 [13]: 19 µM

SMILES: O=c1[nH]cc(F)c(=O)[nH]1 [FLUOROURACIL]
- inhibition in vivo at 20 mg/kg [18]: 96.9%
- Activity (Mus musculus [19]): 20.14 g
- Activity (Mus musculus [20]): 21 g
- inhibition in vivo at 22 mg/kg [21]: 50%
- Activity (Mus musculus [22]): 20.42 g
- Activity (Mus musculus [23]): 20.85 g
- Activity (Mus musculus [24]): Non-Toxic
- Activity (Mus musculus [25]): 21.42 g
- Activity (Mus musculus [26]): 22.14 g
- Activity (Mus musculus [27]): 22 g
- Activity (Mus musculus [28]): 21.28 g
- Activity (Mus musculus [29]): Non-Toxic
